In general, Kd refers to the constant that tells how readily two partners part at equilibrium. Low values mean a tighter complex, high ones a looser complex. As usually defined, the EC50 is the concentration that produces a half-maximal response. A word on the IC50: it is the point on the concentration scale where inhibition reaches its midpoint.

Each structure is given as a SMILES string.

These results are taken from article PMC9675722 (Cell chemical biology, 2022).

Assay [1] addresses T1, ERK5 (Homo sapiens, UniProt Q13164). The experiment in a line: KdELECT biochemical binding assay. The method, boiled down: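 Binding constants to ERK5 were determined in an outsourced KdELECT kinase binding assay from an 11-point dose–response curve.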
The subject of another assay is panel of 468 kinases. The experiment in a line: scanMAX KINOMEscan selectivity panel. The conditions noted are these: 1 μM. Type of assay: binding.
Assay [2] addresses T1, ERK5. The experiment in a line: ERK5 degradation in MOLT4 cells. In kind it is cell-based. Conditions: 5 hours, 5 μM or greater.
The target in the next assay is BRD4 (Homo sapiens, UniProt O60885). Put plainly: BRD4 immunoblot in MOLT4 cells. Conditions: 5 hours. In kind it is cell-based. The method, boiled down:
(§1)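 MOLT4 cells (RPMI, 10% heat-inactivated FBS, pen-strep, 37 °C, 5% CO2) were exposed to test compound at a range of concentrations for 5 h. Lysis was in M-PER with protease and phosphatase inhibitors, and lysates were BCA-normalised. Samples were run on 4–12% Bis-Tris gels and blotted to nitrocellulose. ERK5, BRD4, AURKA and actin antibodies were applied overnight at 4 °C. Detection was by IRDye secondaries. Blots are representative of 2–3 biological replicates.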
(In western blotting, separated proteins are transferred to a membrane and probed.)

Another assay deals with T2, AURKA (Homo sapiens, UniProt O14965).
T2 sequence (O14965 1-403): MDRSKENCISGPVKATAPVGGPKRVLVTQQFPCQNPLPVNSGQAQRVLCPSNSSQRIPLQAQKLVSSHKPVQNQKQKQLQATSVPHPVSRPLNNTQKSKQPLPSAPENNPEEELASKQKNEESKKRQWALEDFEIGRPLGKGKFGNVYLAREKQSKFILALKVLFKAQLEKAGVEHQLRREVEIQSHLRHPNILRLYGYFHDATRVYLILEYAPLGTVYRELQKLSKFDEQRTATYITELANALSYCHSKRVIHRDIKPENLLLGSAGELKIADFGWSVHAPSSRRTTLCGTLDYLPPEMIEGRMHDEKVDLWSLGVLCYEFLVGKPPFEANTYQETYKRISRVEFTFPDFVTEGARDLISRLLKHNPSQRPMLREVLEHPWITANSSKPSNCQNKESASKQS
Put plainly: AURKA immunoblot in MOLT4 cells. Type of assay: cell-based. The conditions noted are these: 5 hours. The method, boiled down: as §1

For another assay, the system named is MOLT4 cells. Put plainly: global quantitative TMT MS proteomics in MOLT4 cells. In kind it is cell-based, Human. The conditions noted are these: MOLT4, 100 nM, 5 hours, ~7,700 proteins quantified. In a few lines: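 MOLT4 cells were treated for 5 h with test compound (250 nM, or 100 nM for one degrader) or DMSO (biological triplicate), then harvested by centrifugation. TMT-labelled tryptic peptides were analysed by LC-MS3 on an Orbitrap Fusion Lumos using a 190 min 6–27% acetonitrile gradient. Spectra were searched against Swissprot human. Proteins with ≥2 unique peptides were kept, and abundance relative to DMSO was computed by limma.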

The next assay has as its system BT-474 cells. The experiment in a line: CellTiter-Glo proliferation assay, BT-474. Type of assay: cell-based, Human. The conditions noted are these: Homo sapiens, BT-474, 72 h, read-out: anti-proliferative EC50. (ATP-based viability assays read luminescence as a measure of living cells.)
The subject of a further assay is SNU-449 cells. The experiment in a line: CellTiter-Glo proliferation assay, SNU-449. Type of assay: cell-based, Human. The conditions noted are these: Homo sapiens, SNU-449, 72 h, read-out: anti-proliferative EC50.
In another assay the test system is MM.1S cells. Put plainly: CellTiter-Glo proliferation assay, MM.1S basal. In kind it is cell-based. Conditions: Homo sapiens, MM1.S, 72 h, read-out: anti-proliferative EC50. In a few lines:
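MM.1S cells, unstimulated, were grown in RPMI with 10% heat-inactivated FBS. They were plated at 500–1000 cells/well and exposed to test compound across a concentration series for 72 h. Viability was read by CellTiter-Glo luminescence. EC50 came from nonlinear regression curve fitting.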

In assay [3] the test system is IL-6 stimulated MM.1S cells. Put plainly: IL-6-induced MM.1S proliferation. In kind it is cell-based, Human. The conditions noted are these: 500 nM and 1 μM, 5 nM IL-6, 3d. In a few lines: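 MM.1S cells at 10,000 cells/well were pre-treated for 5 h with test compound at 500 nM or 1 μM. Recombinant human IL-6 (5 nM) was then added. After 72 h, proliferation was read by CellTiter-Glo. Data are mean with standard deviation of three biological replicates.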

The subject of the next assay is panel of 750 cell lines. Put plainly: PRISM platform anti-proliferative screen. The conditions noted are these: read-out: IC50 values in PRISM screen. Type of assay: cell-based.
Assay [4] addresses T1, ERK5. The experiment in a line: ERK5 degradation in HUVECs. Type of assay: cell-based. In a few lines: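 HUVECs (pooled primary, in vascular cell basal medium with VEGF growth kit and pen-strep, 37 °C, 5% CO2) were treated with test compound for 5 or 24 h. Lysates were BCA-normalised and separated on 4–12% Bis-Tris gels, then transferred to nitrocellulose. ERK5 and actin were probed overnight at 4 °C with IRDye secondary detection. Blots are representative of 2 biological replicates.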

The subject of the next assay is IL-6 secretion. The experiment in a line: IL-6 ELISA, LPS-stimulated HUVECs. In kind it is cell-based, Human. Conditions: LPS 10 μg/mL 6 hours. The method, boiled down:
(§2)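 HUVECs were seeded at 30,000–60,000 cells/well and pre-treated with test compound for 5 or 24 h. They were then stimulated with E. coli O111:B4 LPS at 10 μg/mL for 6 h. Secreted IL-6 or IL-8 in the supernatant was quantified by sandwich ELISA kits per the manufacturer. Statistics used two-way ANOVA with Bonferroni correction.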
(An ELISA detects its analyte on a solid surface through an enzyme-linked reagent.)

The next assay has as its system IL-8 secretion. Put plainly: IL-8 ELISA, LPS-stimulated HUVECs. In kind it is cell-based, Human. The conditions noted are these: LPS 10 μg/mL 6 hours. The method, boiled down: as §2

T1 sequence (Q13164 whole entry): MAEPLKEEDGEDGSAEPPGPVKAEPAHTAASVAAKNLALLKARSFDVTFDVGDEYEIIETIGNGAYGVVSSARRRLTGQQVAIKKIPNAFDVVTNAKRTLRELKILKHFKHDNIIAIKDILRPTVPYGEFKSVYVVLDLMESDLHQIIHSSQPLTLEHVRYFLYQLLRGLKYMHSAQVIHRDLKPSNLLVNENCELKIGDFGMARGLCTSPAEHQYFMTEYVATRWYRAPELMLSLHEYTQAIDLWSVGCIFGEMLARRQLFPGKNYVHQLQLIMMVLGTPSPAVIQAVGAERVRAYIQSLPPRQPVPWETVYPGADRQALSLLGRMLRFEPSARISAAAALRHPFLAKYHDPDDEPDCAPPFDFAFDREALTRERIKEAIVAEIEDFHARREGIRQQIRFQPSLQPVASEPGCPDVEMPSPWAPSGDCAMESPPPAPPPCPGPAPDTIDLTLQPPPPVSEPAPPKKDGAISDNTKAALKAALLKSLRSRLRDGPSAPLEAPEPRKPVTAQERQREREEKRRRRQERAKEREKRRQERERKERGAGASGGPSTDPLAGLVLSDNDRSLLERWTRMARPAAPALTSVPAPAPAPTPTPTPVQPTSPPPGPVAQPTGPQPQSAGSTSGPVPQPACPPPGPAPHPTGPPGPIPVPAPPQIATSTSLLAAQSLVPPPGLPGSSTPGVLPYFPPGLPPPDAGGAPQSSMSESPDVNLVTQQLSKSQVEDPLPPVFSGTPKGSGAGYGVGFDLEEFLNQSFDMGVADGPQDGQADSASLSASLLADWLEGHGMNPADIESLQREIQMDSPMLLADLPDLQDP

Consider `Cc1ncsc1-c1ccc([C@H](C)NC(=O)[C@@H]2C[C@@H](O)CN2C(=O)[C@@H](NC(=O)CCCCCN2CCN(c3ccc4c(C5CCN(C(=O)c6ccc(OC(F)(F)F)cc6N)CC5)ncnc4c3)CC2)C(C)(C)C)cc1` [INY-06-061, (2S,4R)-1-((S)-2-(6-(4-(4-(1-(2-amino-4-(trifluoromethoxy)benzoyl)piperidin-4-yl)quinazolin-7-yl)piperazin-1-yl)hexanamido)-3,3-dimethylbutanoyl)-4-hydroxy-N-((S)-1-(4-(4-methylthiazol-5-yl)phenyl)ethyl)pyrrolidine-2-carboxamide], for which binding on ERK5 [1] was put at a Kd of 0.012 µM. Moreover, the potential off-target kinases entry with panel of 468 kinases is “weak inhibition of potential off-targets (AXL, CDK19, SgK110, CDKL2, and AURKC)”. Besides, in the assay on panel of 468 kinases (468 kinases), the “biochemical selectivity profile across the kinome” value is reported as “high selectivity for ERK5”. Also, at ERK5 [2], the “ERK5 degradation at high concentration (hook effect)” value is “diminished ERK5 degradation”. For the same compound, the BRD4 protein levels entry on BRD4 was “did not destabilize”. In addition, on AURKA, the AURKA protein levels result was “did not destabilize”. Moreover, the “proteins significantly downregulated, proteomics” value in the assay on MOLT4 cells is recorded as “ERK5 (MAPK7) was the only protein whose abundance was significantly downregulated”. In addition, the EC50 with BT-474 cells is over 20 µM; with SNU-449 cells, over 20 µM; in the assay with MM.1S cells it was 6 µM. The “effect on IL-6-induced proliferation” value in [3] is recorded as “no effect”. Besides, in the assay on panel of 750 cell lines, the IC50 is over 1 µM. Further, the ERK5 protein level entry at ERK5 [4] (1 μM, 5-hour treatment) was “potent downregulation of ERK5”. The ERK5 degradation result on ERK5 [4] (24 hours) is on record as “maintained for 24 hours”. The “IL-6 secretion upon LPS stimulation” value in the assay on IL-6 secretion (5-hour pre-treatment) is on record as “did not significantly suppress”; with IL-6 secretion (24-hour pre-treatment), “no effect”. Further, the “IL-8 secretion upon LPS stimulation” value is on record as “did not significantly suppress” in the assay on IL-8 secretion (5-hour pre-treatment) and “no effect” in the assay on IL-8 secretion (24-hour pre-treatment).
